Data as given in ChEMBL document CHEMBL1147076, “Antitumor activity of MLN8054, an orally active small-molecule inhibitor of Aurora A kinase” (Proc Natl Acad Sci U S A, 2007).

Experiments:
[1] = target: Ephrin type-A receptor 5 (Homo sapiens) (UniProt P54756); test: Activity of human EphA5 kinase at 1 uM
Outline: (§1)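 Single-point kinase profiling: each kinase in a 226-kinase panel tested with compound at 1 μM and ATP at 10 μM in every assay, run by an external screening service.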

[2] = target: Tyrosine-protein kinase Fer (Homo sapiens) (UniProt P16591); test: Activity of human Fer kinase at 1 uM; outline: as §1
[3] = target: Fibroblast growth factor receptor 4 (Homo sapiens) (UniProt P22455); test: Activity of human FGFR4 kinase at 1 uM
[4] = target: Glycogen synthase kinase-3 alpha (Homo sapiens) (UniProt P49840); test: Activity of human GSK3-alpha kinase at 1 uM
[5] = target: Homeodomain-interacting protein kinase 3 (Homo sapiens) (UniProt Q9H422); test: Activity of human HIPK3 kinase at 1 uM
[6] = target: Insulin-like growth factor 1 receptor (Homo sapiens) (UniProt P08069); test: Activity of human IGF1R kinase at 1 uM
[7] = target: Interleukin-1 receptor-associated kinase 1 (Homo sapiens) (UniProt P51617); test: Activity of human IRAK1 kinase at 1 uM
Sequence of Interleukin-1 receptor-associated kinase 1 (Homo sapiens) (P51617 whole entry, looked up): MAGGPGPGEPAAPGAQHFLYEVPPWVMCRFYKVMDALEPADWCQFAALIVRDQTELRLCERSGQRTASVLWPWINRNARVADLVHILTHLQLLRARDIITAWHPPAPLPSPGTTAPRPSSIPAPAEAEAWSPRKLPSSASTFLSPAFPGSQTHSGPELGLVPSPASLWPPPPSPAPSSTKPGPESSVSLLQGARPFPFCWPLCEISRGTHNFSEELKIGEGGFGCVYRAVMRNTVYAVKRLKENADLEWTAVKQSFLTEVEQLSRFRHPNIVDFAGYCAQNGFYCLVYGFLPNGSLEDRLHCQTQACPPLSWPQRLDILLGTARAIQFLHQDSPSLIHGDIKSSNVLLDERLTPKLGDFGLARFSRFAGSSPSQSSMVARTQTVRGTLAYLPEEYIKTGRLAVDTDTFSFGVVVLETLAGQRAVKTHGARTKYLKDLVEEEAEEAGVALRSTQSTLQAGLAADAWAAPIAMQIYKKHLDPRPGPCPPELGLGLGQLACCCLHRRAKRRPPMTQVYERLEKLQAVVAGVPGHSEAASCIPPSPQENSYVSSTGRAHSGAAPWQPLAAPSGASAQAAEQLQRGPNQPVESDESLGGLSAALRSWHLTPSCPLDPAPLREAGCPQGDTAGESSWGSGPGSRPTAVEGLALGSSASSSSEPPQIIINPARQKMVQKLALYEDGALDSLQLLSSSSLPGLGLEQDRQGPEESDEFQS

[8] = target: Tyrosine-protein kinase JAK3 (Homo sapiens) (UniProt P52333); test: Activity of human JAK3 kinase at 1 uM
[9] = target: LIM domain kinase 1 (Homo sapiens) (UniProt P53667); test: Activity of human LIMK1 kinase at 1 uM
Sequence of LIM domain kinase 1 (Homo sapiens) (P53667 whole entry, looked up, the tested form may be a part): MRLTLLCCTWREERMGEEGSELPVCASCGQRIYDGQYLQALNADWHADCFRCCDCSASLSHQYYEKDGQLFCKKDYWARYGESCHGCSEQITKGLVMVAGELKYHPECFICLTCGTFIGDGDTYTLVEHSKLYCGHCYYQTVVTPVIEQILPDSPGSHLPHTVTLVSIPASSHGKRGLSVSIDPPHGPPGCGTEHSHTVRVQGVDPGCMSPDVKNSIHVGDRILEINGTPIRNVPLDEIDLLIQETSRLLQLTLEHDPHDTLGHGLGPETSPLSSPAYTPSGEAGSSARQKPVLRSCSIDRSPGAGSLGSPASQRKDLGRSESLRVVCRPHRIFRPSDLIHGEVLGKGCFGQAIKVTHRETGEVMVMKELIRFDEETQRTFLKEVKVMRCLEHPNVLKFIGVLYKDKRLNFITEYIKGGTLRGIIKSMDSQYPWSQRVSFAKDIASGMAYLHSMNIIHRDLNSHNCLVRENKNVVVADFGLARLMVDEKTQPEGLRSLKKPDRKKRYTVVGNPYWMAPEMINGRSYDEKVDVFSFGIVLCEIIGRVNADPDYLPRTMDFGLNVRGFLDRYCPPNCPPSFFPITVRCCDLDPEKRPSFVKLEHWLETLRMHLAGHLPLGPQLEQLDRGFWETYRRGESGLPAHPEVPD

[10] = target: Dual specificity mitogen-activated protein kinase kinase 7 (Homo sapiens) (UniProt O14733); test: Activity of human MKK7-beta kinase at 1 uM
Sequence of Dual specificity mitogen-activated protein kinase kinase 7 (Homo sapiens) (O14733 whole entry): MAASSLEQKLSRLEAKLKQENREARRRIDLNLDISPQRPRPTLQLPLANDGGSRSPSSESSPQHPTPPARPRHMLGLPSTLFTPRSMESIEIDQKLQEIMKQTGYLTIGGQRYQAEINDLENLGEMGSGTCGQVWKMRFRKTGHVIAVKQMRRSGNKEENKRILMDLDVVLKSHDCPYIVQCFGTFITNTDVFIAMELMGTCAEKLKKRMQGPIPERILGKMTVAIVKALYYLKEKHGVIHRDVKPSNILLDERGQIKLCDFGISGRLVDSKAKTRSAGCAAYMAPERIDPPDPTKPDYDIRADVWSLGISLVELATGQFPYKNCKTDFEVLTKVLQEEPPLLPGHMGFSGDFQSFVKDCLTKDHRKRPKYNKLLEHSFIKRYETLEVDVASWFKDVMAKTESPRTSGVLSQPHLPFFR

[11] = target: Serine/threonine-protein kinase MRCK beta (Homo sapiens) (UniProt Q9Y5S2); test: Activity of human MRCKbeta kinase at 1 uM
[12] = target: Ribosomal protein S6 kinase alpha-4 (Homo sapiens) (UniProt O75676); test: Activity of human MSK2 kinase at 1 uM; outline: as §1
Sequence of Ribosomal protein S6 kinase alpha-4 (Homo sapiens) (O75676 whole entry, looked up): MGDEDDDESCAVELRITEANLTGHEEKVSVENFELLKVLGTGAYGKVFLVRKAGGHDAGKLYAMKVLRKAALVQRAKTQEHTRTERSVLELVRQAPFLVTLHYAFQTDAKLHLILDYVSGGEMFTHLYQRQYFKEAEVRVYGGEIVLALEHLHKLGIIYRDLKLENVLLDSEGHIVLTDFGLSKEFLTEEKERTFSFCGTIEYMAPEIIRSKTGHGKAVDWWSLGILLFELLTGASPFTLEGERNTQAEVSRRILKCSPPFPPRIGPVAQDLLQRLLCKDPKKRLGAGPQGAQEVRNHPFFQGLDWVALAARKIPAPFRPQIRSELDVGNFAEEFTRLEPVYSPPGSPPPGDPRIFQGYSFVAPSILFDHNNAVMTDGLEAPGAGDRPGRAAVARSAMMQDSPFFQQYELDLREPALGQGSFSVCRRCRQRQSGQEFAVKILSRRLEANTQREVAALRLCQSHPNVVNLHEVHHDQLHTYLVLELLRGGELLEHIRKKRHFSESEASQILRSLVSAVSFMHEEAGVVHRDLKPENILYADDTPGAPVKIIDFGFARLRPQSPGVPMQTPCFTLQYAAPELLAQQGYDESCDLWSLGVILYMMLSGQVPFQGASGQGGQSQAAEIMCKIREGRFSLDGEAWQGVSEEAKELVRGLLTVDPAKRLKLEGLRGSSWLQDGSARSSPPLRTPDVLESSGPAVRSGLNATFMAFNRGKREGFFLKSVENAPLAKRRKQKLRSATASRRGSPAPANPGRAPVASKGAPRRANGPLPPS

[13] = target: Serine/threonine-protein kinase 3 (Homo sapiens) (UniProt Q13188); test: Activity of human MST2 kinase at 1 uM
[14] = target: PAS domain-containing serine/threonine-protein kinase (Homo sapiens) (UniProt Q96RG2); test: Activity of human PASK kinase at 1 uM; outline: as §1
[15] = target: Platelet-derived growth factor receptor alpha (Homo sapiens) (UniProt P16234); test: Activity of human PDGFRalpha kinase at 1 uM
Outline: (§2)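 Single-point screen in a 226-kinase panel run by an outside service. Test compound at 1 μM with ATP at 10 μM in every assay. Other assay conditions are not given.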

[16] = target: Serine/threonine-protein kinase pim-2 (Homo sapiens) (UniProt Q9P1W9); test: Activity of human Pim2 kinase at 1 uM; outline: as §2
[17] = target: Protein kinase C alpha type (Homo sapiens) (UniProt P17252); test: Activity of human PKCalpha kinase at 1 uM; outline: as §2
[18] = target: Protein kinase C epsilon type (Homo sapiens) (UniProt Q02156); test: Activity of human PKCepsilon kinase at 1 uM; outline: as §1
[19] = target: Protein kinase C zeta type (Homo sapiens) (UniProt Q05513); test: Activity of human PKCzeta kinase at 1 uM; outline: as §2
[20] = target: cGMP-dependent protein kinase 1 (Homo sapiens) (UniProt Q13976); test: Activity of human PKG1alpha kinase at 1 uM; outline: as §1
[21] = target: Macrophage-stimulating protein receptor (Homo sapiens) (UniProt Q04912); test: Activity of human Ron kinase at 1 uM; outline: as §2
[22] = target: Proto-oncogene tyrosine-protein kinase ROS (Homo sapiens) (UniProt P08922); test: Activity of human Ros kinase at 1 uM; outline: as §2
PC-3 [23] = test: Increase in mitotis in human PC3 cells assessed as mitotic cell count after 24 hrs; type: functional
Outline: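 Cultured cells were exposed to drug for 24 h and stained with MPM2 (mitotic marker) and Hoechst. Cells were imaged on a high-content imaging system, and the percentage of Hoechst-stained cells positive for MPM2 was calculated.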

[24] = target: Death-associated protein kinase 1 (Homo sapiens) (UniProt P53355); test: Activity of human DAPK1 kinase at 1 uM; outline: as §1
Sequence of Death-associated protein kinase 1 (Homo sapiens) (P53355 whole entry, looked up): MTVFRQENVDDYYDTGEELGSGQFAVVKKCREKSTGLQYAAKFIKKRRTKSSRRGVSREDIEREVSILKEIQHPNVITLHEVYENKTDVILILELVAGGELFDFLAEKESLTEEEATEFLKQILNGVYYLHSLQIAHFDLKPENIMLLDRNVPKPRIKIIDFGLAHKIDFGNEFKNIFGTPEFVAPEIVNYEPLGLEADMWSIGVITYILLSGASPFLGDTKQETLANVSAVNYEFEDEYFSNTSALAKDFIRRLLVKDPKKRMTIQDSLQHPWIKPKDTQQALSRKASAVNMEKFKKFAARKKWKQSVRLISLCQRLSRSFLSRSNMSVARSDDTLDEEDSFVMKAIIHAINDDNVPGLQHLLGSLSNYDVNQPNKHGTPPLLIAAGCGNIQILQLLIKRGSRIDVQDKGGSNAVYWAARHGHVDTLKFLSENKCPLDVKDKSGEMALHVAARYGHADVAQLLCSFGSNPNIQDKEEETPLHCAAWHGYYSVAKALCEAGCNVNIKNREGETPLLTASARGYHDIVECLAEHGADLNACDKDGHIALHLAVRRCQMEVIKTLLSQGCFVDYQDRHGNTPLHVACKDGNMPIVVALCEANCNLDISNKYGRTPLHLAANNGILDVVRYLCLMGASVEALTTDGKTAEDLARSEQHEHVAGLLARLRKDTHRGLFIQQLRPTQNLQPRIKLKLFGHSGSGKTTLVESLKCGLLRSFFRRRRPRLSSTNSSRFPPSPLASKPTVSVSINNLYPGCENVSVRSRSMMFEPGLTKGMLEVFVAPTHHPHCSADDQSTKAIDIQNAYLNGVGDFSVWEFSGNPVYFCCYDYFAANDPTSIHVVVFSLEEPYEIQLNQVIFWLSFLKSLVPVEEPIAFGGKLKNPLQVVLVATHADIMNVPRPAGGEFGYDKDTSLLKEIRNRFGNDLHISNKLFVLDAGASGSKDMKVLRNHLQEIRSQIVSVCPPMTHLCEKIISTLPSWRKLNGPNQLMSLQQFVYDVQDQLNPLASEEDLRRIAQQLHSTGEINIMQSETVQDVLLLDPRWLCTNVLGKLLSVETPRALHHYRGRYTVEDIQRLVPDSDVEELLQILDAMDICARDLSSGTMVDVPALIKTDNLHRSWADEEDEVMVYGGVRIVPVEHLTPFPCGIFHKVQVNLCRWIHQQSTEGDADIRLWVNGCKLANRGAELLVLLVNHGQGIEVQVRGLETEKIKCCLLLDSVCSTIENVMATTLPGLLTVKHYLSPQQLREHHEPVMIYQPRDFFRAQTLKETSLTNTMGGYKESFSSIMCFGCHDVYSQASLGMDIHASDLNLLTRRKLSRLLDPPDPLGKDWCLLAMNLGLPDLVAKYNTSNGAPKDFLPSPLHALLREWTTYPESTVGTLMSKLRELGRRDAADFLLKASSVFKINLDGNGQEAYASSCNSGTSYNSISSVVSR

[25] = target: Serine/threonine-protein kinase 17A (Homo sapiens) (UniProt Q9UEE5); test: Activity of human DRAK1 kinase at 1 uM; outline: as §1
[26] = target: Tyrosine-protein kinase ZAP-70 (Homo sapiens) (UniProt P43403); test: Activity of human ZAP70 kinase at 1 uM; outline: as §2
Mus musculus = test: Toxicity in human HCT116 cells xenografted into athymic nude NCR nu/nu mouse assessed as decrease in neutrophil count at 30 mg/kg, BID after 21 days; type: organism-based, HCT-116; set-up: dose 30 mg/kg; scale not given: the % may be the effect or the level left; conditions: in vivo, 504 h
Outline: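 Female athymic nude NCR nu/nu mice were given HCT-116 cells (1 × 10^6) s.c. in the right flank. Drug in 10% hydroxypropyl-β-cyclodextrin/5% sodium bicarbonate was given orally (QD or BID) for 21 days. Body weight loss was recorded at the end of treatment, and neutrophil counts were also followed for the BID regimen.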

[27] = target: Mitogen-activated protein kinase kinase kinase 5 (Homo sapiens) (UniProt Q99683); test: Activity of human ASK1 kinase at 1 uM
[28] = target: CDK3/Cyclin E (Homo sapiens) (UniProt P24864+Q00526); test: Activity of human CDK3/cyclin E kinase at 1 uM; type: protein-complex assay; outline: as §1
[29] = target: Serine/threonine-protein kinase Chk1 (Homo sapiens) (UniProt O14757); test: Activity of human CHK1 kinase at 1 uM; outline: as §1
[30] = target: Casein kinase I isoform delta (Homo sapiens) (UniProt P48730); test: Activity of human CK1delta kinase at 1 uM; outline: as §1
Sequence of Casein kinase I isoform delta (Homo sapiens) (P48730 whole entry, looked up, canonical isoform): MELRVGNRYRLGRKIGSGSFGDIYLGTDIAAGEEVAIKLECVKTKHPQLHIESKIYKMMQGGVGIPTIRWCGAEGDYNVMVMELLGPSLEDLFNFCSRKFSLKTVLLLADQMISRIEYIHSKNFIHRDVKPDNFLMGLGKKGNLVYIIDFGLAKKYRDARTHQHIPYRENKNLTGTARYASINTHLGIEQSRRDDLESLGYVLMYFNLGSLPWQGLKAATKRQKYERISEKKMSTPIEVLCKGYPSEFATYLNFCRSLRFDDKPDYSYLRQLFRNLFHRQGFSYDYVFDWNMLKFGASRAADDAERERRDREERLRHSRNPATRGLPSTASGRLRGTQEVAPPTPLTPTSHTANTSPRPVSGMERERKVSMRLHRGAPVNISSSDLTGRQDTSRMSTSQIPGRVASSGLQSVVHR

Homo sapiens = organism: Homo sapiens; test: Activity of human CK2 kinase at 1 uM
[31] = target: Dual specificity protein kinase CLK3 (Homo sapiens) (UniProt P49761); test: Activity of human CLK3 kinase at 1 uM
[32] = target: Tyrosine-protein kinase receptor UFO (Homo sapiens) (UniProt P30530); test: Inhibition of Axl kinase at 1 uM
Outline: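 Single-point screen within a 226-kinase panel, with compound at 1 μM and ATP at 10 μM in all assays.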

PC-3 [33] = test: Cell cycle arrest in human PC3 cells by accumulation at G2/M phase at 1 uM after 24 hrs by flow cytometry relative to control; type: functional
Outline: (§3)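 DNA content profiles by flow cytometry of PC-3 prostate tumor cells exposed to drug diluted in DMSO for 24 or 48 h. Phase distribution was compared with DMSO-treated control cells.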

PC-3 [34] = test: Cell cycle arrest in human PC3 cells by accumulation at S phase at 4 uM after 24 hrs by flow cytometry relative to control; type: functional; outline: as §3
PC-3 [35] = test: Cell cycle arrest in human PC3 cells by accumulation at G2/M phase at 4 uM after 24 hrs by flow cytometry relative to control; type: functional; outline: as §3
PC-3 [36] = test: Cell cycle arrest in human PC3 cells by accumulation at G1 phase at 1 uM after 48 hrs by flow cytometry relative to control; type: functional; outline: as §3
PC-3 [37] = test: Cell cycle arrest in human PC3 cells by accumulation at S phase at 4 uM after 48 hrs by flow cytometry relative to control; type: functional; outline: as §3

O=C(O)c1ccc(Nc2ncc3c(n2)-c2ccc(Cl)cc2C(c2c(F)cccc2F)=NC3)cc1 [MLN-8054]
Activity [1]: 80%
Activity [2]: 57%
Activity [3]: 115%
Activity [4]: 110%
Activity [5]: 111%
Activity [6]: 88%
Activity [7]: 110%
Activity [8]: 100%
Activity [9]: 110%
Activity [10]: 95%
Activity [11]: 107%
Activity [12]: 106%
Activity [13]: 100%
Activity [14]: 114%
Activity [15]: 110%
Activity [16]: 101%
Activity [17]: 108%
Activity [18]: 123%
Activity [19]: 99%
Activity [20]: 103%
Activity [21]: 94%
Activity [22]: 88%
Activity (PC-3 [23]): 12%
Activity [24]: 114%
Activity [25]: 60%
Activity [26]: 96%
Activity (Mus musculus): 73%
Activity [27]: 120%
Activity [28]: 105%
Activity [29]: 109%
Activity [30]: 129%
Activity (Homo sapiens): 108%
Activity [31]: 81%
inhibition [32]: 59%
Activity (PC-3 [33]): 45.4%
Activity (PC-3 [34]): 13.2%
Activity (PC-3 [35]): 58.8%
Activity (PC-3 [36]): 23%
Activity (PC-3 [37]): 4.9%
